Experimental data reported in ChEMBL document CHEMBL3124843, “Synthesis, cytostatic, antimicrobial, and anti-HCV activity of 6-substituted 7-(het)aryl-7-deazapurine ribonucleosides” (J Med Chem, 2014).
Active and inactive are the calls of the source. How the calls were made is not given here.

Experiments:
[1] = Cytotoxicity against human HuH7 cells infected with Hepatitis C virus subtype 2a; type: cell-based, Huh-7
[2] = test system: Hepatitis C virus; test: Antiviral activity against Hepatitis C virus subtype 2a infected in human HuH7 cells; type: functional, organism-based, Hepacivirus hominis; details: genotype 2a, Huh-7
[3] = Cytotoxicity against human HuH7 cells infected with Hepatitis C virus subtype 1b; type: cell-based, Huh-7
[4] = test system: Hepatitis C virus; test: Antiviral activity against Hepatitis C virus subtype 1b infected in human HuH7 cells; type: functional, organism-based, Hepacivirus hominis; details: genotype 1b, Huh-7
[5] = test system: Candida tropicalis; test: Antifungal activity against Candida tropicalis after 48 hrs; type: functional, organism-based
[6] = test system: Pichia kudriavzevii; test: Antifungal activity against Candida crusei after 48 hrs; type: functional, organism-based
[7] = test system: Candida parapsilosis; test: Antifungal activity against Candida parapsilosis after 48 hrs; type: functional, organism-based
[8] = test system: Candida albicans; test: Antifungal activity against Candida albicans after 48 hrs; type: functional, organism-based
[9] = test system: Pseudomonas aeruginosa; test: Antibacterial activity against multi-resistant Pseudomonas aeruginosa A/16575 after 24 hrs; type: functional, organism-based
[10] = test system: Escherichia coli; test: Antibacterial activity against multi-resistant Escherichia coli C/16702 after 24 hrs; type: functional, organism-based
[11] = test system: Staphylococcus haemolyticus; test: Antibacterial activity against methicillin-resistant Staphylococcus haemolyticus A/16568 after 24 hrs; type: functional, organism-based
[12] = test system: Staphylococcus aureus; test: Antibacterial activity against methicillin-resistant Staphylococcus aureus MRSA 4591 after 24 hrs; type: functional, organism-based
[13] = test system: Pseudomonas aeruginosa; test: Antibacterial activity against Pseudomonas aeruginosa CCM 3955 after 24 hrs; type: functional, organism-based
[14] = test system: Escherichia coli; test: Antibacterial activity against Escherichia coli CCM 3954 after 24 hrs; type: functional, organism-based
[15] = test system: Staphylococcus aureus; test: Antibacterial activity against Staphylococcus aureus CCM 3953 after 24 hrs; type: functional, organism-based
[16] = test system: Enterococcus faecalis; test: Antibacterial activity against Enterococcus faecalis CCM 4224 after 24 hrs; type: functional, organism-based
[17] = Antiproliferative activity against human HeLaS3 cells after 72 hrs by XTT assay; type: functional, cell-based; details: HeLa S3, 72 h
In short: (§1)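 Antiproliferative test on HL-60 promyelocytic leukemia and HeLa S3 cervical carcinoma cells growing in liquid suspension.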

[18] = test system: HL-60; test: Antiproliferative activity against human HL60 cells after 72 hrs by XTT assay; type: functional, cell-based; details: HL-60, 72 h; in short: as §1
[19] = test system: HepG2; test: Antiproliferative activity against human HepG2 cells after 72 hrs by XTT assay; type: functional, cell-based; details: HepG2, 72 h
[20] = test system: MRC5; test: Cytostatic activity against human MRC5 cells after 72 hrs by MTT assay; type: ADME, cell-based; details: MRC5, 72 h
In short: (§2)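 IC50 is the concentration that cuts cell growth by 50%, read by quantitative metabolic MTT staining after a 3-day treatment. The resistant sublines were made by raising the concentration of the cytotoxic drug step by step. CEM-DNR-bulk (daunorubicin-selected) stably overexpresses mrp-1. K562-TAX (paclitaxel-selected) expresses only mdr-1. HCT116p53−/− carries null p53 alleles. BJ and MRC-5 are nonmalignant fibroblasts.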

[21] = test system: BJ; test: Cytostatic activity against human BJ cells after 72 hrs by MTT assay; type: ADME, cell-based; in short: as §2
[22] = test system: HCT-116; test: Cytostatic activity against p53-deficient human HCT116 cells after 72 hrs by MTT assay; type: functional, cell-based; details: HCT-116, 72 h; in short: as §2
[23] = test system: HCT-116; test: Cytostatic activity against human HCT116 cells after 72 hrs by MTT assay; type: functional, cell-based; details: HCT-116, 72 h; in short: as §2
[24] = test system: A549; test: Cytostatic activity against human A549 cells after 72 hrs by MTT assay; type: functional, cell-based; details: A549, 72 h; in short: as §2
[25] = test system: K562; test: Cytostatic activity against paclitaxel-resistant human K562 cells after 72 hrs by MTT assay; type: functional, cell-based; details: K562, 72 h; in short: as §2
[26] = test system: K562; test: Cytostatic activity against human K562 cells after 72 hrs by MTT assay; type: functional, cell-based; details: K562, 72 h; in short: as §2
[27] = Cytostatic activity against human CEM-DNR-bulk cells after 72 hrs by MTT assay; type: functional, cell-based; in short: as §2
[28] = test system: CCRF-CEM; test: Cytostatic activity against human CCRF-CEM cells after 72 hrs by MTT assay; type: functional, cell-based; in short: as §2

| SMILES | CC50 [1] [µM] | EC50 [2] [µM] | CC50 [3] [µM] | EC50 [4] [µM] | Activity [5] | Activity [6] | Activity [7] | Activity [8] | Activity [9] | Activity [10] | Activity [11] | Activity [12] | Activity [13] | Activity [14] | Activity [15] | Activity [16] | IC50 [17] [µM] | IC50 [18] [µM] | IC50 [19] [µM] | IC50 [20] [µM] | also measured |
| --- | --- | --- | --- | --- | --- | --- | --- | --- | --- | --- | --- | --- | --- | --- | --- | --- | --- | --- | --- | --- | --- |
| O=c1[nH]cnc2c1c(-c1cccs1)cn2[C@@H]1O[C@H](CO)[C@@H](O)[C@H]1O | > 44 | > 44 | > 44 | > 44 | inactive | inactive | inactive | inactive | inactive | inactive | inactive | inactive | inactive | inactive | inactive | inactive | > 20 | > 20 | > 20 | > 100 | IC50 [21]: > 100 µM; IC50 [22]: > 20 µM; IC50 [23]: > 20 µM; IC50 [24]: > 20 µM; IC50 [25]: > 20 µM; IC50 [26]: > 20 µM; IC50 [27]: > 20 µM; IC50 [28]: > 20 µM |
| Nc1nc(N)c2c(-c3ccsc3)cn([C@@H]3O[C@H](CO)[C@@H](O)[C@H]3O)c2n1 | > 44 | > 44 | > 44 | > 44 | inactive | inactive | inactive | inactive | inactive | inactive | inactive | inactive | inactive | inactive | inactive | inactive | > 20 | > 20 | > 20 | > 100 | IC50 [21]: > 100 µM; IC50 [22]: > 20 µM; IC50 [23]: > 20 µM; IC50 [24]: > 100 µM; IC50 [25]: > 20 µM; IC50 [26]: > 20 µM; IC50 [27]: > 20 µM; IC50 [28]: > 20 µM |
| O=c1[nH]cnc2c1c(-c1ccsc1)cn2[C@@H]1O[C@H](CO)[C@@H](O)[C@H]1O | > 44 | > 44 | > 44 | 14.3 | inactive | inactive | inactive | inactive | inactive | inactive | inactive | inactive | inactive | inactive | inactive | inactive | > 20 | 12 | > 15 | > 100 | IC50 [21]: > 100 µM; IC50 [22]: > 20 µM; IC50 [23]: > 20 µM; IC50 [24]: > 20 µM; IC50 [25]: > 20 µM; IC50 [26]: > 20 µM; IC50 [27]: > 20 µM; IC50 [28]: 14.5 µM |
| O=c1[nH]cnc2c1c(-c1ccco1)cn2[C@@H]1O[C@H](CO)[C@@H](O)[C@H]1O | > 44 | > 44 | > 44 | > 44 | inactive | inactive | inactive | inactive | inactive | inactive | inactive | inactive | inactive | inactive | inactive | inactive | 5.78 | 2.2 | > 15 | > 100 | IC50 [21]: > 100 µM; IC50 [22]: > 20 µM; IC50 [23]: 18.3 µM; IC50 [24]: > 20 µM; IC50 [25]: 17.8 µM; IC50 [26]: 15.5 µM; IC50 [27]: > 20 µM; IC50 [28]: > 20 µM |
| CNc1ncnc2c1c(-c1ccsc1)cn2[C@@H]1O[C@H](CO)[C@@H](O)[C@H]1O | > 44 | > 44 | > 44 | > 44 | inactive | inactive | inactive | inactive | inactive | inactive | inactive | inactive | inactive | inactive | inactive | inactive | > 20 | > 20 | > 20 | > 100 | IC50 [21]: > 100 µM; IC50 [22]: > 20 µM; IC50 [23]: > 20 µM; IC50 [24]: > 20 µM; IC50 [25]: > 20 µM; IC50 [26]: > 20 µM; IC50 [27]: > 20 µM; IC50 [28]: > 20 µM |
| Cc1ncnc2c1c(-c1ccccc1)cn2[C@@H]1O[C@H](CO)[C@@H](O)[C@H]1O | > 44 | > 44 | > 44 | 34.8 | inactive | inactive | inactive | inactive | inactive | inactive | inactive | inactive | inactive | inactive | inactive | inactive | > 20 | > 20 | > 20 | > 100 | IC50 [21]: > 100 µM; IC50 [22]: 95.3 µM; IC50 [23]: > 100 µM; IC50 [24]: > 20 µM; IC50 [25]: > 20 µM; IC50 [26]: > 20 µM; IC50 [27]: > 20 µM; IC50 [28]: > 20 µM |
| C#Cc1cn([C@@H]2O[C@H](CO)[C@@H](O)[C@H]2O)c2ncnc(SC)c12 | > 44 | > 44 | > 44 | 0.21 | inactive | inactive | inactive | inactive | inactive | inactive | inactive | inactive | inactive | inactive | inactive | inactive | 0.11 | 0.05 | > 15 | > 100 | IC50 [21]: 68.6 µM; IC50 [22]: 0.09 µM; IC50 [23]: 0.03 µM; IC50 [24]: 0.14 µM; IC50 [25]: 0.07 µM; IC50 [26]: 0.03 µM; IC50 [27]: 0.11 µM; IC50 [28]: > 20 µM |
| COc1ncnc2c1c(-c1cc3ccccc3o1)cn2[C@@H]1O[C@H](CO)[C@@H](O)[C@H]1O | > 44 | 10.2 | > 44 | 2.64 | inactive | inactive | inactive | inactive | inactive | inactive | inactive | inactive | inactive | inactive | inactive | inactive | 9.24 | 4.47 | > 20 | 65.6 | IC50 [21]: 22.4 µM; IC50 [22]: 14.5 µM; IC50 [23]: 13.8 µM; IC50 [24]: 17.7 µM; IC50 [25]: 13.1 µM; IC50 [26]: 20.9 µM; IC50 [27]: 10.8 µM; IC50 [28]: 5.37 µM |
